Measurements: ChEMBL document CHEMBL2331282, “9-[2-(R)-(Phosphonomethoxy)propyl]-2,6-diaminopurine (R)-PMPDAP and its prodrugs: optimized preparation, including identification of by-products formed, and antiviral evaluation in vitro” (Bioorg Med Chem, 2013)
Active and inactive are the calls of the source. The calls are words filed in the database; no cut-off is given here.

Columns and labels:
[1] = Cytotoxicity against dog MDCK cells assessed as alteration of cell morphology up to 100 uM by microscopic analysis; format: cell-based, Canis lupus familiaris
Coxsackievirus B4 [2] = assay: Antiviral activity against Coxsackievirus B4 infected in dog MDCK cells assessed as reduction of virus-induced cytopathogenicity; format: functional, organism-based; conditions: Enterovirus B
[3] = test system: Mammalian orthoreovirus 1; assay: Antiviral activity against Reovirus 1 infected in dog MDCK cells assessed as reduction of virus-induced cytopathogenicity; format: functional, organism-based; conditions: Mammalian orthoreovirus 1, MDCK
Human alphaherpesvirus 2 [4] = assay: Antiviral activity against Herpes simplex virus 2 infected in human HEL cells assessed as reduction of virus-induced cytopathogenicity; format: functional, organism-based; conditions: Human alphaherpesvirus 2, HEL
Felid alphaherpesvirus 1 [5] = assay: Antiviral activity against Feline herpes virus infected in cat CRFK cells assessed as reduction of virus-induced cytopathogenicity; format: functional, organism-based; conditions: Felid alphaherpesvirus 1, CRFK
Sindbis virus = assay: Antiviral activity against Sindbis virus infected in dog MDCK cells assessed as reduction of virus-induced cytopathogenicity; format: functional, organism-based
Coxsackievirus B4 [6] = assay: Antiviral activity against Coxsackievirus B4 infected in human HeLa cells assessed as reduction of virus-induced cytopathogenicity; format: functional, organism-based; conditions: Enterovirus B
[7] = test system: Human immunodeficiency virus 1; assay: Antiviral activity against Human immunodeficiency virus 1 infected in human CEM cells assessed as reduction of virus-induced cytopathogenicity; format: functional, organism-based; conditions: Human immunodeficiency virus 1, CCRF-CEM
Feline coronavirus = assay: Antiviral activity against Feline coronavirus infected in cat CRFK cells assessed as reduction of virus-induced cytopathogenicity; format: functional, organism-based; conditions: Alphacoronavirus 1, CRFK
Human respirovirus 3 = assay: Antiviral activity against Parainfluenza virus 3 infected in dog MDCK cells assessed as reduction of virus-induced cytopathogenicity; format: functional, organism-based; conditions: Human respirovirus 3, MDCK
[8] = test system: Vesicular stomatitis virus; assay: Antiviral activity against Vesicular stomatitis virus infected in human HEL cells assessed as reduction of virus-induced cytopathogenicity; format: functional, organism-based
Human betaherpesvirus 5 [9] = assay: Antiviral activity against Human cytomegalovirus infected in human HEL cells assessed as reduction of virus-induced cytopathogenicity; format: functional, organism-based; conditions: Human betaherpesvirus 5, HEL
[10] = Cytotoxicity against human HeLa cells assessed as alteration of cell morphology up to 100 uM by microscopic analysis; format: cell-based
[11] = Cytotoxicity against human CEM cells assessed as alteration of cell morphology by microscopic analysis; format: cell-based; conditions: CEM cells (CCRF-CEM)
Punta Toro virus [12] = assay: Antiviral activity against Punta Toro virus infected in dog MDCK cells assessed as reduction of virus-induced cytopathogenicity; format: functional, organism-based
Human alphaherpesvirus 1 [13] = assay: Antiviral activity against Herpes simplex virus 1 infected in human HEL cells assessed as reduction of virus-induced cytopathogenicity; format: functional, organism-based; conditions: Human alphaherpesvirus 1, HEL
[14] = Cytotoxicity against cat CRFK cells assessed as alteration of cell morphology up to 100 uM by microscopic analysis; format: cell-based, Felis catus
[15] = test system: Respiratory syncytial virus; assay: Antiviral activity against Respiratory syncytial virus infected in human HeLa cells assessed as reduction of virus-induced cytopathogenicity; format: functional, organism-based
[16] = Cytotoxicity against human HEL cells assessed as alteration of cell morphology up to 100 uM by microscopic analysis; format: cell-based
[17] = test system: Human immunodeficiency virus 2; assay: Antiviral activity against Human immunodeficiency virus 2 infected in human CEM cells assessed as reduction of virus-induced cytopathogenicity; format: functional, organism-based; conditions: Human immunodeficiency virus 2, CCRF-CEM
[18] = test system: Vesicular stomatitis virus; assay: Antiviral activity against Vesicular stomatitis virus infected in human HeLa cells assessed as reduction of virus-induced cytopathogenicity; format: functional, organism-based
[19] = test system: Feline immunodeficiency virus; assay: Antiviral activity against Feline immunodeficiency virus infected in cat CRFK cells assessed as decrease in FIV p24 antigen level treated post-viral infection measured after 6 days by ELISA; format: functional, organism-based; conditions: 144 h
Outline: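 CrFK cells (5000/well) pre-seeded 24 h at 37 °C, 5% CO2; washed with PBS containing 50 µg/ml DEAE-dextran, inoculated with 100 CCID50 FIV plus serial compound dilutions; after 2 h washed and overlaid with 5% FCS DMEM plus compound.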

Human alphaherpesvirus 3 [20] = assay: Antiviral activity against TK- Varicella zoster virus O7-1; format: functional, organism-based; conditions: Human alphaherpesvirus 3, O7-1
Felid alphaherpesvirus 1 [21] = assay: Antiviral activity against Feline herpes virus at non-toxic concentration; format: functional, organism-based
Human alphaherpesvirus 1 [22] = assay: Antiviral activity against Herpes simplex virus 1 at non-toxic concentration; format: functional, organism-based
[23] = test system: Human immunodeficiency virus 1; assay: Antiviral activity against Human immunodeficiency virus 1 3B infected in human MT4 cells assessed as reduction of virus-induced cytopathicity treated post-viral infection measured after 5 days by Cell-Titer Glo assay; format: functional, organism-based; conditions: MT4, 120 h
Human alphaherpesvirus 2 [24] = assay: Antiviral activity against Herpes simplex virus 2 at non-toxic concentration; format: functional, organism-based
Human alphaherpesvirus 3 [25] = assay: Antiviral activity against TK+ Varicella zoster virus OKA; format: functional; conditions: Human alphaherpesvirus 3, strain Oka vaccine
MT4 = assay: Cytotoxicity against human MT4 cells assessed as decrease in cell viability after 5 days by CellTiter Glo assay; format: cell-based; conditions: mt4, 120 h
Outline: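 MT-4 cells, 2000/well, in RPMI 1640 with 10% FBS plus penicillin/streptomycin; 3-fold serial dilutions, 10 concentrations, final DMSO ≤0.5%; 10 µM puromycin and 0.5% DMSO controls.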

Human betaherpesvirus 5 [26] = assay: Antiviral activity against Human cytomegalovirus at non-toxic concentration; format: functional, organism-based
Punta Toro virus [27] = assay: Antiviral activity against Punta Toro virus infected in african green monkey Vero cells; format: functional, organism-based
Vaccinia virus = assay: Antiviral activity against Vaccinia virus at non-toxic concentration; format: functional, organism-based; conditions: Orthopoxvirus vaccinia
Coxsackievirus B4 [28] = assay: Antiviral activity against Coxsackievirus B4 infected in african green monkey Vero cells; format: functional, organism-based; conditions: Enterovirus B
[29] = Cytotoxicity against cat CRFK cells assessed as decrease in cell viability after 3 days by CellTiter 96 Aqueous One solution assay; format: cell-based, Felis catus; conditions: 72 h

SMILES	MCC [1] [µg/mL]	EC50 (Coxsackievirus B4 [2]) [µg/mL]	EC50 [3] [µg/mL]	EC50 (Human alphaherpesvirus 2 [4]) [µg/mL]	EC50 (Felid alphaherpesvirus 1 [5]) [µg/mL]	EC50 (Sindbis virus) [µg/mL]	EC50 (Coxsackievirus B4 [6]) [µg/mL]	EC50 [7] [µg/mL]	EC50 (Feline coronavirus) [µg/mL]	EC50 (Human respirovirus 3) [µg/mL]	EC50 [8] [µg/mL]	EC50 (Human betaherpesvirus 5 [9]) [µg/mL]	MCC [10] [µg/mL]	MCC [11] [µg/mL]	EC50 (Punta Toro virus [12]) [µg/mL]	EC50 (Human alphaherpesvirus 1 [13]) [µg/mL]	MCC [14] [µg/mL]	EC50 [15] [µg/mL]	MCC [16] [µg/mL]	EC50 [17] [µg/mL]	other results
C[C@H](Cn1cnc2c(NCP(=O)(O)O)nc(N)nc21)OCP(=O)(O)O	> 100	> 100	> 100	> 100	> 100	> 100	> 100	> 100	> 100	> 100	> 100	> 100	> 100	> 100	> 100	> 100	> 100	> 100	> 100	> 100	EC50 [18]: > 100 µg/mL
C[C@@H](O)CNc1nc(N)c2ncn(C[C@@H](C)O)c2n1	> 100	> 100	> 100	> 100	> 100	> 100	> 100	> 100	> 100	> 100	> 100	> 100	> 100	> 100	> 100	> 100	> 100	> 100	> 100	> 100	EC50 [18]: > 100 µg/mL
C[C@@H](O)CNc1nc(N)nc2c1ncn2C[C@@H](C)O	> 100	> 100	> 100	> 100	> 100	> 100	> 100	> 100	> 100	> 100	> 100	> 100	> 100	> 100	> 100	> 100	> 100	> 100	> 100	> 100	EC50 [18]: > 100 µg/mL
CCCCCCCCCCCCCCCCOCCCOP(=O)([O-])CO[C@H](C)Cn1cnc2c(N)nc(N)nc21.[Na+]																					EC50 [19]: 0.58 nM; EC50 (Human alphaherpesvirus 3 [20]): 0.058 µg/mL; Activity (Felid alphaherpesvirus 1 [21]): inactive; Activity (Human alphaherpesvirus 1 [22]): inactive; EC50 [23]: 2.24 nM; Activity (Human alphaherpesvirus 2 [24]): inactive; EC50 (Human alphaherpesvirus 3 [25]): < 0.032 µg/mL; CC50 (MT4): 19800 nM; Activity (Human betaherpesvirus 5 [26]): inactive; EC50 (Punta Toro virus [27]): 12 µg/mL; Activity (Vaccinia virus): inactive; EC50 (Coxsackievirus B4 [28]): 9 µg/mL; CC50 [29]: 96000 nM
CCOC(=O)[C@H](C)NP(=O)(CO[C@H](C)Cn1cnc2c(N)nc(N)nc21)N[C@@H](C)C(=O)OCC																					EC50 [19]: 1100 nM; EC50 [23]: 290 nM; CC50 (MT4): > 100000 nM; CC50 [29]: 215000 nM
C[C@H](Cn1cnc2c(N)nc(N)nc21)OCP(=O)(O)O																					EC50 [19]: 120 nM; EC50 [23]: 940 nM; CC50 (MT4): > 100000 nM; CC50 [29]: > 500000 nM
